Key:
[1] = Growth inhibition of human Hs 578T cells; assay type: functional
SF-295 [2] = assay: Growth inhibition of human SF295 cells assessed as cell growth at 1 nM relative to untreated control; assay type: functional; details: read-out: Activity
RXF 393 [3] = assay: Growth inhibition of human RXF393 cells; assay type: functional
SNB-19 = assay: Growth inhibition of human SNB19 cells assessed as cell growth at 1 uM relative to untreated control; assay type: functional; details: read-out: Activity
K562 = assay: Growth inhibition of human K562 cells assessed as cell growth at 10 nM relative to untreated control; assay type: functional; details: read-out: Activity
RXF 393 [4] = assay: Growth inhibition of human RXF393 cells assessed as cell growth at 10 nM relative to untreated control; assay type: functional; details: read-out: Activity
PC-3 = assay: Drug uptake in cytoplasm of human PC3 cells at 5 uM by confocal microscopy; assay type: ADME, cell-based; details: pc-3, 5 µM
Procedure, shortened: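 PC-3 cells were plated overnight on fibronectin/[…]-coated slides and treated with 5 μM compound or DMSO for 1-6 h. Cells were PBS-washed, fixed in 4% formaldehyde, and stained with propidium iodide (nuclei) and anti-DNMT3a or anti-DNMT3b antibody. The compound was excited at 725 nm by multiphoton laser and imaged through a 500-550 nm filter by confocal microscopy.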

SF-295 [5] = assay: Growth inhibition of human SF295 cells assessed as cell growth at 10 uM relative to untreated control; assay type: functional; details: read-out: Activity
SK-MEL-5 [6] = assay: Growth inhibition of human SK-MEL-5 cells assessed as cell growth at 1 nM relative to untreated control; assay type: functional; details: read-out: Activity
LOX IMVI = assay: Growth inhibition of human LOXIMVI cells assessed as cell growth at 10 nM relative to untreated control; assay type: functional; details: read-out: Activity
EKVX = assay: Growth inhibition of human EKVX cells assessed as cell growth at 10 uM relative to untreated control; assay type: functional; details: read-out: Activity
Procedure, shortened: (§1)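 Run externally at the National Cancer Institute as a 59-cell-line panel screen, with concentrations up to 100 μM. Growth was scored relative to control, where negative growth or total cell kill was possible. Data are in the Supporting Information.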

MOLT-4 = assay: Growth inhibition of human MOLT4 cells assessed as cell growth at 1 uM relative to untreated control; assay type: functional; details: read-out: Activity
BT-549 = assay: Growth inhibition of human BT549 cells assessed as cell growth at 10 nM relative to untreated control; assay type: functional; details: read-out: Activity
MDA-MB-231 [7] = assay: Growth inhibition of human MDA-MB-231 cells assessed as cell growth at 1 nM relative to untreated control; assay type: functional; details: read-out: Activity
Malme-3M = assay: Growth inhibition of human MALME-3M cells assessed as cell growth at 1 uM relative to untreated control; assay type: functional; details: read-out: Activity
MDA-MB-231 [8] = assay: Growth inhibition of human MDA-MB-231 cells assessed as cell growth at 100 nM relative to untreated control; assay type: functional; details: read-out: Activity
786-0 = assay: Growth inhibition of human 786-0 cells assessed as cell growth at 100 nM relative to untreated control; assay type: functional; details: read-out: Activity
SF-295 [9] = assay: Growth inhibition of human SF295 cells; assay type: functional
HCC 2998 = assay: Growth inhibition of human HCC2998 cells; assay type: functional; details: read-out: LC50 (the source's name); procedure, shortened: as §1
SNB-75 = assay: Growth inhibition of human SNB75 cells assessed as cell growth at 100 nM relative to untreated control; assay type: functional; details: read-out: Activity
HCT-15 = assay: Growth inhibition of human HCT15 cells; assay type: functional; procedure, shortened: as §1
SK-MEL-5 [10] = assay: Growth inhibition of human SK-MEL-5 cells assessed as cell growth at 100 nM relative to untreated control; assay type: functional; details: read-out: Activity
NCI/ADR-RES = assay: Growth inhibition of human NCI/ADR-RES cells assessed as cell growth at 10 uM relative to untreated control; assay type: functional; details: read-out: Activity
OVCAR-8 [11] = assay: Growth inhibition of human OVCAR8 cells assessed as cell growth at 10 uM relative to untreated control; assay type: functional; details: read-out: Activity
SF-539 [12] = assay: Growth inhibition of human SF539 cells assessed as cell growth at 100 nM relative to untreated control; assay type: functional; details: read-out: Activity
TK-10 = assay: Growth inhibition of human TK10 cells assessed as cell growth at 1 uM relative to untreated control; assay type: functional; details: read-out: Activity
OVCAR-8 [13] = assay: Growth inhibition of human OVCAR8 cells assessed as cell growth at 100 nM relative to untreated control; assay type: functional; details: read-out: Activity
UACC-257 = assay: Growth inhibition of human UACC257 cells assessed as cell growth at 100 nM relative to untreated control; assay type: functional; details: read-out: Activity
SK-MEL-2 = assay: Growth inhibition of human SK-MEL-2 cells assessed as cell growth at 10 uM relative to untreated control; assay type: functional; details: read-out: Activity
RXF 393 [14] = assay: Growth inhibition of human RXF393 cells assessed as cell growth at 100 nM relative to untreated control; assay type: functional; details: read-out: Activity
OVCAR-5 = assay: Growth inhibition of human OVCAR5 cells assessed as cell growth at 10 nM relative to untreated control; assay type: functional; details: read-out: Activity
UACC-62 = assay: Growth inhibition of human UACC62 cells assessed as cell growth at 1 nM relative to untreated control; assay type: functional; details: read-out: Activity
SF-539 [15] = assay: Growth inhibition of human SF539 cells assessed as cell growth at 10 uM relative to untreated control; assay type: functional; details: read-out: Activity
HL-60(TB) = assay: Growth inhibition of human HL-60(TB) cells assessed as cell growth at 10 nM relative to untreated control; assay type: functional; details: read-out: Activity
SF-295 [16] = assay: Growth inhibition of human SF295 cells assessed as cell growth at 100 nM relative to untreated control; assay type: functional; details: read-out: Activity
UO-31 [17] = assay: Growth inhibition of human UO31 cells assessed as cell growth at 10 uM relative to untreated control; assay type: functional; details: read-out: Activity
UO-31 [18] = assay: Growth inhibition of human UO31 cells assessed as cell growth at 1 uM relative to untreated control; assay type: functional; details: read-out: Activity
OVCAR-8 [19] = assay: Growth inhibition of human OVCAR8 cells; assay type: functional
NCI-H23 = assay: Growth inhibition of human NCI-H23 cells assessed as cell growth at 1 nM relative to untreated control; assay type: functional; details: read-out: Activity
A549 = assay: Growth inhibition of human A549 cells assessed as cell growth at 1 uM relative to untreated control; assay type: functional; details: read-out: Activity
SK-OV-3 = assay: Growth inhibition of human SKOV3 cells assessed as cell growth at 1 nM relative to untreated control; assay type: functional; details: read-out: Activity
DU-145 = assay: Growth inhibition of human DU145 cells assessed as cell growth at 1 uM relative to untreated control; assay type: functional; details: read-out: Activity; procedure, shortened: as §1
A498 = assay: Growth inhibition of human A498 cells assessed as cell growth at 10 uM relative to untreated control; assay type: functional; details: read-out: Activity
T47D = assay: Growth inhibition of human T47D cells; assay type: functional
OVCAR-8 [20] = assay: Growth inhibition of human OVCAR8 cells assessed as cell growth at 10 nM relative to untreated control; assay type: functional; details: read-out: Activity
MDA-MB-435 = assay: Growth inhibition of human MDA-MB-435 cells assessed as cell growth at 100 nM relative to untreated control; assay type: functional; details: read-out: Activity
[21] = read-out: LC50 (the source's name)

## COc1ccc2c(c1)[nH]c1c(C)c(OS(=O)(=O)c3cccc4c(N(C)C)cccc34)ccc12
[1]
  GI50: 36.3 µM
  TGI: 93.7 µM
[1]; [21]
  CC50: > 100 µM
SF-295 [2]
  growth at 0.001 µM: 94%
RXF 393 [3]
  GI50: 2440 nM
  TGI: 5.95 µM
RXF 393 [3]; [21]
  CC50: > 100 µM
SNB-19
  growth at 1 µM: 45%
K562
  growth at 0.01 µM: 98%
RXF 393 [4]
  growth at 0.01 µM: 107%
PC-3
  Drug uptake: Active
SF-295 [5]
  growth at 10 µM: 1%
SK-MEL-5 [6]
  growth at 0.001 µM: 100%
LOX IMVI
  growth at 0.01 µM: 92%
EKVX
  growth at 10 µM: 16%
MOLT-4
  growth at 1 µM: 20%
BT-549
  growth at 0.01 µM: 90%
MDA-MB-231 [7]
  growth at 0.001 µM: 97%
Malme-3M
  growth at 1 µM: 22%
MDA-MB-231 [8]
  growth at 0.1 µM: 85%
786-0
  growth at 0.1 µM: 105%
SF-295 [9]
  GI50: 3.4 µM
  TGI: > 100 µM
SF-295 [9]; [21]
  CC50: > 100 µM
HCC 2998
  CC50: > 100 µM
SNB-75
  growth at 0.1 µM: 99%
HCT-15
  GI50: 4.35 µM
  TGI: > 100 µM
HCT-15; [21]
  CC50: > 100 µM
SK-MEL-5 [10]
  growth at 0.1 µM: 91%
NCI/ADR-RES
  growth at 10 µM: 15%
OVCAR-8 [11]
  growth at 10 µM: 24%
SF-539 [12]
  growth at 0.1 µM: 87%
TK-10
  growth at 1 µM: 48%
OVCAR-8 [13]
  growth at 0.1 µM: 101%
UACC-257
  growth at 0.1 µM: 97%
SK-MEL-2
  growth at 10 µM: 18%
RXF 393 [14]
  growth at 0.1 µM: 100%
OVCAR-5
  growth at 0.01 µM: 106%
UACC-62
  growth at 0.001 µM: 89%
SF-539 [15]
  growth at 10 µM: -32%
HL-60(TB)
  growth at 0.01 µM: 83%
SF-295 [16]
  growth at 0.1 µM: 69%
UO-31 [17]
  growth at 10 µM: 24%
UO-31 [18]
  growth at 1 µM: 54%
OVCAR-8 [19]
  GI50: 79.6 µM
  TGI: > 100 µM
OVCAR-8 [19]; [21]
  CC50: > 100 µM
NCI-H23
  growth at 0.001 µM: 89%
A549
  growth at 1 µM: 31%
SK-OV-3
  growth at 0.001 µM: 103%
DU-145
  growth at 1 µM: 7%
A498
  growth at 10 µM: -4%
T47D
  GI50: 3.06 µM
  TGI: > 100 µM
T47D; [21]
  CC50: > 100 µM
OVCAR-8 [20]
  growth at 0.01 µM: 103%
MDA-MB-435
  growth at 0.1 µM: 83%
